Sampled rows, rich in hits. Any-hit rate of the full collection: about 2.9%.
ERAP1 HTS inh – human ERAP1 aminopeptidase inhibitors, primary screen, biochemical, single point, plate reader; 340,000 compounds, 0.15% hits; Endoplasmic reticulum aminopeptidase 1 (Homo sapiens), Q9NZ08; inhibition, % at 10.7 µM; recombinant ERAP1, Leu-AMC fluorescence, 60 min; AID 652197, 2013;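 active means mean replicate inhibition of at least 30%, or all replicates individually reaching that 30% level; inactive means mean below 30% and not every replicate reaching it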
S100A4 inh HTS – inhibitors of S100A4-myosin IIA peptide binding, primary screen, biochemical, fluorescence polarization, TAMRA-MyoIIA peptide. AID 652163, 2013. inhibition, % at 10.7 µM. Protein S100-A4 (Homo sapiens), P26447. 360,000 compounds, 0.14% hits;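 active means mean inhibition of at least 70% across replicates, with every replicate also reaching that level; inconclusive means mean inhibition reaches 70% but some replicates fall short; inactive means mean inhibition below 70%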
Target sequence (P26447 whole entry, looked up): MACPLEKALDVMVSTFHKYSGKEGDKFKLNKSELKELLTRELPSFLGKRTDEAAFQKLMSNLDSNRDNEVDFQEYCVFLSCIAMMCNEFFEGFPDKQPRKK
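Material: human S100A4 monomer with TAMRA-labelled myosin IIA peptide; buffer or medium: HEPES pH 7.2 with CaCl2, KCl, NaCl, DTT, Triton; compound dosing: one concentration per compound; schedule: 5 min incubation before reading; benchmarks: neutral control DMSO, positive control TFP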
SIRT5 inh – SIRT5 desuccinylase inhibitors, primary screen, biochemical, fluorescence imaging, single point, set 5. Purified SirT5, succinyl-peptide AMC, trypsin-coupled fluorescence. inhibition, % at 15 µM. 330,000 compounds, 1.1% hits. AID 652115, 2013; in the data active means inhibition above about 15%; inconclusive means no clear call, values can overlap the other calls
Target sequence (Q9NXA8 whole entry, looked up): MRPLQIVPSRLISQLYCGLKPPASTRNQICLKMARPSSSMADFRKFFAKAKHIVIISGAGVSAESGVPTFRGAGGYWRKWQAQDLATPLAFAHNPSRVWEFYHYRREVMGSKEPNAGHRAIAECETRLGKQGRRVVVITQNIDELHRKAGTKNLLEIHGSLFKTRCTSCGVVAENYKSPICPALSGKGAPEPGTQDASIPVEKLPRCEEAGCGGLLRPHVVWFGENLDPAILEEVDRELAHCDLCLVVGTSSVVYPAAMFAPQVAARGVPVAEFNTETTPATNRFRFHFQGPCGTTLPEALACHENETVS
CAL PDZ FP-1 – CAL PDZ peptide-binding inhibitors, primary screen, biochemical, fluorescence polarization, Cer-tagged CAL PDZ, HTS; Golgi-associated PDZ and coiled-coil motif-containing protein (Homo sapiens), Q9HD26; purified CAL PDZ, TMR-peptide fluorescence polarization, 1 h; inhibition, % at 20 µM; 330,000 compounds, 0.02% hits; AID 504414, 2011;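 active means highest replicate inhibition of at least 40%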
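Read-out basis: mP drop reported as inhibition | Assay system: Tagged CAL PDZ protein CerCALP, purified | Benchmarks: Unlabelled peptide for full inhibition, DMSO wells as neutral | Schedule: 1 h incubation at room temperature before polarization reading | Buffer or medium: Sodium phosphate/NaCl buffer pH 7.4 with TCEP, IgG, Thesit | Doses: Single point, 20 µM | Measured by: Fluorescence polarization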
DENV2 CPE – inhibitors of DENV2 cytopathic effect, primary screen, cell-based, plate reader, single concentration; DENV2-infected cells, cytopathic effect rescue; CPE inhibition, % at 9.99 µM; 350,000 compounds, 1.7% hits; in the data active means CPE inhibition above about 20%, passing the limit was not always enough; inconclusive means no clear call, values can overlap the other calls; tested in BHK-21 cells
CAL PDZ FP-2 – untagged CAL PDZ binding inhibitors, primary screen, biochemical, fluorescence polarization, HTS; Golgi-associated PDZ and coiled-coil motif-containing protein (Homo sapiens), Q9HD26; inhibition, % at 24.9 µM; purified CAL PDZ, TMR-peptide fluorescence polarization, 1 h; 300,000 compounds, 0.92% hits;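 active means mean inhibition of at least 30% with at least half of replicates also reaching 30%; inconclusive means no clear call, values can overlap the other calls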
Large screens that a line does not name were inactive; ! = not active in a repeat.

COc1cc(CC(=O)NCC(C)(C)N2CCOCC2)cc(OC)c1OC	CAL PDZ FP-2 55 (no result: SIRT5 inh)
OC[C@@H]1CC[C@@H]2O[C@H](CCc3ccc(-c4ccccc4)cc3)[C@@H](n3cc(C4CC4)nn3)C[C@@H]2O1	DENV2 CPE 20 (no result: CAL PDZ FP-1, CAL PDZ FP-2)
C[C@@H]1CCCCO[C@@H](CN(C)Cc2ccncc2)[C@@H](C)CN([C@H](C)CO)C(=O)c2cc(NC(=O)CCCN(C)C)ccc2O1	none (no result: CAL PDZ FP-1, CAL PDZ FP-2)
C[N+](C)(C)CCCN(Cc1ccc2c(c1)OCO2)C(=O)NC1CCCCC1	CAL PDZ FP-2 41 (no result: ERAP1 HTS inh)
C[C@@H]1CN([C@@H](C)CO)C(=O)c2cc(NS(=O)(=O)c3ccc(Cl)cc3)ccc2O[C@@H](C)CCCCO[C@H]1CN(C)Cc1ccc2c(c1)OCO2	none (no result: CAL PDZ FP-1, CAL PDZ FP-2)
CCOc1ccc(CN2CCN(Cc3cccn3-c3cccnc3)CC2CCO)cc1 (centres undefined)	CAL PDZ FP-2 78
O=C(/C=C/c1cn(CC(O)CN2CCCCC2)c2ccccc12)c1ccccc1 (centres undefined)	DENV2 CPE 27 (no result: ERAP1 HTS inh)
CSc1nc(Cl)cc(=O)[nH]1	none
CO[C@@H]1CN(C)C(=O)c2ccc(NS(=O)(=O)c3ccccc3)cc2OC[C@H](C)NC[C@@H]1C	none (no result: CAL PDZ FP-1, CAL PDZ FP-2)
O=C(c1ccc2c(c1)OCO2)N1CC(=O)N2[C@H](CO)[C@H](c3ccc(C#CC4CCCC4)cc3)[C@@H]2C1	DENV2 CPE inconclusive (no result: CAL PDZ FP-1, CAL PDZ FP-2)
CNC[C@@H]1Oc2c(NS(=O)(=O)c3c(C)noc3C)cccc2C(=O)N([C@H](C)CO)C[C@H]1C	none (no result: CAL PDZ FP-1, CAL PDZ FP-2)
Cc1cc2ncc(S(C)(=O)=O)c(N)n2n1	CAL PDZ FP-2 56
Cc1noc(C)c1NC(=O)N(C)C[C@H]1Oc2c(NC(=O)Nc3ccc(C(F)(F)F)cc3)cccc2C(=O)N([C@@H](C)CO)C[C@@H]1C	DENV2 CPE 27 (no result: CAL PDZ FP-1, CAL PDZ FP-2)
CN(C)S(=O)(=O)c1ccc(NC(=O)CN2CCCCCC2)cc1	CAL PDZ FP-2 133
CO[C@@H]1CN(C)C(=O)c2ccc(NC(=O)Nc3cccc(F)c3)cc2OC[C@@H](C)NC[C@@H]1C	none (no result: CAL PDZ FP-1, CAL PDZ FP-2)
Cc1ccc(C(=O)NNC(=O)c2cccc(Br)c2)cc1	none
CSc1ccccc1OCc1cc(C(=O)N(C)Cc2nonc2C)no1	CAL PDZ FP-2 36
COc1ccc2c3c([nH]c2c1)[C@H](CO)N(C(=O)Nc1ccc(F)cc1)CC31CCN(S(=O)(=O)c2ccc(C)cc2)CC1	S100A4 inh HTS inconclusive, DENV2 CPE inconclusive (no result: CAL PDZ FP-1, CAL PDZ FP-2)
O=C(O)C1CCCN1c1nc(-c2ccc(Cl)c(Cl)c2)cc(C(F)(F)F)n1 (centres undefined)	CAL PDZ FP-2 91
C[C@H]1CN([C@@H](C)CO)C(=O)c2cc(NC(=O)Nc3ccc(F)cc3)ccc2O[C@H]1CN(C)S(=O)(=O)c1ccc(F)cc1	none (no result: CAL PDZ FP-1, CAL PDZ FP-2)
O=C(NC1CCCCC1)c1cccc2c1C(=O)c1ccc(N3CCCC3)cc1S2(=O)=O	none (no result: SIRT5 inh, DENV2 CPE)
Cc1ccc([N+](=O)[O-])cc1NC(=O)/C=C/C(=O)O	none (no result: SIRT5 inh)
C[C@@H]1CCCCO[C@H](CN(C)S(=O)(=O)c2ccccc2)[C@H](C)CN([C@H](C)CO)C(=O)c2cc(NC(=O)C3CCCCC3)ccc2O1	none (no result: CAL PDZ FP-1, CAL PDZ FP-2)
CN(C)C(=O)c1ccc(-c2ccc([C@@H]3[C@@H](CO)N4CCCCN(CC5CC5)C[C@@H]34)cc2)cc1	S100A4 inh HTS 109 (no result: CAL PDZ FP-1, CAL PDZ FP-2)
COCc1cn(CC[C@H]2CC[C@@H](NC(=O)Cc3cccnc3)[C@@H](CO)O2)nn1	none (no result: ERAP1 HTS inh, CAL PDZ FP-1, CAL PDZ FP-2)
Cc1nn2c(-c3ccc(F)cc3)ccnc2c1Br	none
C[C@H](CO)N1C[C@H](C)[C@@H](CN(C)Cc2ccccc2)Oc2ccc(NC(=O)Nc3ccc(F)cc3)cc2CC1=O	none (no result: CAL PDZ FP-1, CAL PDZ FP-2)
CC(C)n1c(=O)[nH]c2ccccc21	none
Cc1c(Cl)c(C(=O)N2CCCCCC2)nn1C	none
C[C@@H]1CN([C@@H](C)CO)C(=O)c2cc(C#CCC3CCCC3)cnc2O[C@H]1CN(C)S(=O)(=O)c1cccs1	DENV2 CPE 37.8 (no result: ERAP1 HTS inh, CAL PDZ FP-1, CAL PDZ FP-2)
Cc1ccc([C@@H]2CC=C(C(=O)O)[C@H](c3cccc(Cl)c3)N2S(=O)(=O)c2ccccc2C)cc1	none
CCNCc1cc(Br)c(OCC(=O)Nc2ccccc2)c(OC)c1	none (no result: ERAP1 HTS inh, S100A4 inh HTS, SIRT5 inh, DENV2 CPE)
NC(=O)C1(c2ccccc2)OC1c1ccccc1 (centres undefined)	DENV2 CPE 41.4 (no result: SIRT5 inh)
Cc1ccccc1S(=O)(=O)N1CC(=O)N2[C@H](C1)[C@H](c1ccc(C#CCN(C)C)cc1)[C@@H]2CO	none (no result: CAL PDZ FP-1, CAL PDZ FP-2)
O=C(O)c1cn[nH]c1-c1cccc([N+](=O)[O-])c1	CAL PDZ FP-2 61
COc1cc(C2C(C#N)=C(SC)NC3=C2C(=O)CCC3)ccc1O (centres undefined)	CAL PDZ FP-2 89
C=CCOc1cccc(C(=O)N2CCCC(CCC(=O)NCc3ccccc3F)C2)c1 (centres undefined)	CAL PDZ FP-2 73.7
N#C[C@H]1[C@H](c2ccc(-c3cccc(F)c3)cc2)[C@@H](CO)N1c1nc(-c2ccccc2)cs1	DENV2 CPE 38.2 (no result: CAL PDZ FP-1, CAL PDZ FP-2)
Cc1ccc(C(=O)COC(=O)CN2C(=O)C3C4CC(C(Br)C4Br)C3C2=O)cc1 (centres undefined)	SIRT5 inh 102
O=C(C[C@H]1C[C@@H]2c3cc(NC(=O)c4ccc5c(c4)OCO5)ccc3O[C@@H]2[C@@H](CO)O1)NCC1CC1	none (no result: CAL PDZ FP-1, CAL PDZ FP-2)
CC(C)NC(=O)c1cccc(Br)c1	SIRT5 inh 28
Cc1ccc(S(=O)(=O)N2C[C@H](O)COC[C@@H]3O[C@@H](CC(=O)NCCN4CCCCC4)CC[C@H]32)cc1	none (no result: CAL PDZ FP-1, CAL PDZ FP-2)

Screening results: PubChem, Broad Institute
